# Screens as filed in PubChem BioAssay.
# CHOP inhibitor: CHOP inhibition in unfolded protein response. CHO-K1 CHOP-promoter luciferase, tunicamycin-induced, 15-18 h. inhibition, % at 10 µM. 220,000 compounds, 3.8% hits;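 active = compounds that reduced the stress-induced luciferase reporter signal by more than about 70% of percent inhibition, limit read from the data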;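 also: 0% = tunicamycin plus vehicle and 100% = wells without tunicamycin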
# XBP1 UPR activ: activators of adaptive arm of unfolded protein response (XBP1) | CHO-XBP1 luciferase reporter, IRE1-XBP1 UPR activation, luminescence; percent of tunicamycin response, DMSO as zero | activation, % at 20 µM | 330,000 compounds, 0.33% hits;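 active = versus positive control, 20 µM dose yields 30% or more activation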;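 also: 100% = tunicamycin at 10 µg/mL and 0% = DMSO only wells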
#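 Material: CHO cell line with stable XBP1 luciferase reporter; buffer or medium: F12 medium containing 10% fetal bovine serum; compound: single point, 20 µM final compound, 1% DMSO; incubation: 6 h treatment, 37 °C; measured by: glow luminescence from Steady-Glo reagent; evaluation: activation, % of tunicamycin; control set: tunicamycin high, DMSO low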
# TbMetRS inhib: blocks T. brucei methionyl-tRNA synthetase activity | purified T. brucei MetRS, ATP depletion, Kinase-Glo luminescence | inhibition, % at 11.9 µM | AID 624268 | 360,000 compounds, 0.4% hits;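 active = inhibition above a per-plate cutoff of the control wells' mean inhibition plus 3 SD, cut at about 5.5% in these data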;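 also: 0% = DMSO wells median and 100% = median of wells with control inhibitor compound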
#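 Material – parasite MetRS enzyme · Medium – HEPES-MgCl2-KCl buffer plus DTT, spermine, BSA, pyrophosphatase · Reagent – ATP, methionine and E. coli bulk tRNA substrates · Times – 15 min enzyme-compound preincubation, 2 h reaction, 10 min detection, 25 °C · Measured by – luminescence of leftover ATP · Evaluation – percent inhibition relative to median high and low control wells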
# V-ATPase pHluor: alters yeast V-ATPase proton transport; S. cerevisiae, pHLuorin cytosolic pH fluorescence; response, % at 10 µM; 350,000 compounds, 0.37% hits; in the data active = response mostly above about 7.3%, no sharp cut-off; inactive = mostly below about 5.4%; also: actives read high
# CHOP UPR activ: apoptotic UPR (CHOP) activation | CHO-CHOP luciferase reporter, luminescence; percent of tunicamycin response over DMSO baseline | activation, % at 10 µM | 330,000 compounds, 0.34% hits | AID 449763;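 active = at 10 µM dose, activation of 40% or more, normalized to positive control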;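 also: 100% = tunicamycin at 10 µg/mL and 0% = DMSO alone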
#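 System: CHO-CHOP luciferase reporter cell line | Buffer or medium: F12 medium containing 10% fetal bovine serum | Doses: One dose, 10 µM in 0.5% DMSO | Times: 6 h compound exposure at 37 °C after overnight seeding | Signal: Luciferase luminescence | Read-out: % activation vs tunicamycin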
# * = called active by the depositor; x = not tested or not shown. The full list was thinned out, with hits kept by preference.
SMILES,CHOP inhibitor,XBP1 UPR activ,TbMetRS inhib,V-ATPase pHluor,CHOP UPR activ
Cc1nn(CCCC(=O)NCCCN2CCN(C)CC2)c(=O)c2c1sc1ccccc12,x,0,0,-4,-1
CC(=O)c1cccc(-c2ccnc3c2CC(C(=O)Nc2cccc(C(F)(F)F)c2)O3)c1 (stereo not drawn),x,x,0,x,x
CCC1(c2ccc(Cl)cc2)NC(=O)N(Cc2ccc(C(=O)OC)cc2)C1=O (stereo not drawn),-1,-1,0,13*,-2
COc1ccc(CC(=O)Nc2nc(-c3cccc([N+](=O)[O-])c3)cs2)cc1,80*,-2,0,12,0
CCCOc1cc(C)nc(-c2ccccc2O)n1,93*,0,0,3,1
CSCCC(C(=O)Nc1c(C)cccc1C)n1c(-c2cc(C)cs2)nc2ccccc21 (stereo not drawn),x,x,0,x,x
CCOC(=O)c1c(NC(=O)COC(=O)C2CC2C)sc(C)c1C (stereo not drawn),70*,1,0,5,1
O=C(Nc1nc(=O)c2ccccc2s1)c1ccc(Cl)cc1,75*,16,-1,0,6
O=C(CCNC(=O)c1ccccc1Cl)NC1=NCCS1,5,-4,0,3,1
CC(C)Cn1c(SCC(=O)NC(=O)Nc2ccc3c(c2)OCCO3)nc2ccccc2c1=O,70*,1,0,1,-1
COc1cc(-c2nc3cnccn3c2Nc2ccc(C)cc2)ccc1O,-11,6,0,5,-1
O=C1COc2ccc(-c3csc(=Nc4ccc(OC(F)F)cc4)n3CC3CCCO3)cc2N1 (stereo not drawn),78*,-1,0,-1,-2
Cc1ccc(CSCCNC(=O)/C=C/c2ccccc2Cl)cc1,52,-4,0,1,-1
Nc1ncccc1OCc1cccc(C(F)(F)F)c1,11,-1,-1,6,0
Cc1nc(Nc2ccc(Cl)cc2)c2nnn(Cc3ccccc3)c2n1,96*,3,-1,1,0
CC(=O)Nc1ccc(NC(=O)C(C)Sc2nnc(-c3cccs3)o2)cc1 (stereo not drawn),14,0,0,2,0
Cc1sc2nc(SCC(=O)NCc3ccco3)n(C)c(=O)c2c1C,37,-1,0,-3,-1
[O-][n+]1ccccc1/C=C/c1ccccc1,x,1,0,2,1
CC(C)(C)c1ccc(OCCNCc2ccccc2)cc1,x,1,0,1,4
Cc1ccc(C(C(=O)NC2CCCC2)N(Cc2ccc(F)cc2)C(=O)c2csnn2)o1 (stereo not drawn),71*,2,-1,-2,-1
CCn1c(Cn2nnc(-c3ccccc3)n2)nnc1SCC(=O)Nc1cccc(C(C)=O)c1,8,-1,0,-1,0
Cc1nn(-c2ccccc2)c(Cl)c1C(=O)N1CCN(c2ncnc3c2cnn3-c2ccccc2)CC1,92*,-12,-1,2,-5
O=c1c2c(-c3ccccc3)csc2ncn1/N=C/c1ccc(O)c([N+](=O)[O-])c1,8,12,0,0,0
COc1cccc(-c2cnc3c(NC(C)=O)cc(-c4ccc(C(=O)NC5CC5)cc4)cn23)c1,x,x,0,x,x
O=C(Nc1ccccc1)N1CCC(O)(c2cccc(C(F)(F)F)c2)CC1,x,-5,0,-2,-2
SMILES,CHOP inhibitor,XBP1 UPR activ,TbMetRS inhib,V-ATPase pHluor,CHOP UPR activ
O=[N+]([O-])c1ccc(N/N=C/c2sc(N3CCOCC3)nc2-c2ccccc2)c(S(=O)(=O)Nc2ccc(Cl)cc2)c1,86*,x,0,-5,x
CC(=O)c1c(C)nn(C(=O)c2cccs2)c1C,6,0,-1,-4,0
CCNc1sc(C(=O)c2cccs2)c(N)c1-c1nc2ccccc2s1,78*,9,0,-1,0
COc1ccc(NC(C)=O)cc1NC(=O)CN1CCN(S(=O)(=O)c2ccc(C(C)C)cc2)CC1,73*,-2,-1,19*,-3
Cc1ccccc1C(=O)N/N=C/c1ccc([N+](=O)[O-])s1,59,0,0,0,-4
COc1ccc(/C=N/N=C2\CC3CCC2(C)C3(C)C)cc1O (stereo not drawn),24,2,0,-3,2
COc1ccc(N(C(=O)CCl)C(C(=O)NCCc2ccccc2)c2cccs2)cc1Cl (stereo not drawn),110*,x,-1,-4,x
Fc1ccc(-n2c(CN3CCCCC3)n[nH]c2=S)cc1,4,-3,1,14*,0
COC(=O)c1c(-c2cc(OC)c(OC)c(OC)c2)c2ccnc(OCc3ncccn3)c2c(=O)n1Cc1ccnc(C)c1,-10,x,x,x,x
O=C(CSc1nc2ccccc2s1)CSc1nc2ccccc2s1,50,-2,0,0,-1
O=C(O)Cc1cn(Cc2ccc(F)cc2)c2ccccc12,-5,-2,-1,-3,47*
CCOc1ccc(CCNC(=O)Cn2cccc2C(=O)c2ccccc2C)cc1OCC,75*,-1,0,-1,5
CC(Oc1ccccc1)C(=O)Nc1cccc(-c2nc3ccccc3[nH]2)c1 (stereo not drawn),41,0,38*,0,2
N/C(=N\OC(=O)COc1ccc(Cl)cc1Cl)c1ccccn1,7,-4,3,1,2
CNc1nc(N)c([N+](=O)[O-])c(NC2CCCCC2)n1,x,9,0,1,-2
COc1ccc(NC(=O)Cn2nnc(-c3ccccc3NC(=O)c3cccs3)n2)cc1,73*,5,0,x,-1
CC(C)Oc1ccc(/C=N/NC(=O)C(CSCc2ccccc2)NC(=O)c2ccc([N+](=O)[O-])cc2)cc1 (stereo not drawn),76*,0,0,3,3
O=C(CCCc1nc(-c2ccccc2)no1)NC1CCCCC1,x,1,1,-5,2
O=C(NCc1ccccc1)C1=C[C@@H](c2ccc(C(F)(F)F)cc2)C[C@@H](OCCCCO)O1,x,0,0,2,1
Cc1cc(C)nc(Nc2n[nH]c(COc3ccc(Cl)cc3)n2)n1,93*,-1,-1,-1,-1
COc1ccccc1/C=C/C=N/NC(=O)c1cc(-c2ccco2)[nH]n1,9,3,0,2,0
CCOC(=O)c1cnn(-c2cc(C)nc3c(-c4ccccc4)c(C)nn23)c1N,81*,-1,0,x,0
Cc1cccc(N(C)S(=O)(=O)c2cccc3nsnc23)c1,94*,-2,0,-5,0
COC(C(=O)Nc1ccnn1C1CCN(Cc2ccc(C)s2)CC1)c1ccccc1 (stereo not drawn),x,-4,0,1,2
O=S(=O)(NCCc1csc(-c2ccc(C(F)(F)F)cc2)n1)c1ccc2c(c1)OCCO2,81*,-3,0,-3,2
COc1cc(/C=N/N=C2\CC3CCC2(C)C3(C)C)ccc1O (stereo not drawn),77*,-1,0,-3,1
Cc1nc(SC2CC(=O)N(c3cc(Cl)cc(Cl)c3)C2=O)nc2c1CCCC2 (stereo not drawn),95*,0,0,-1,-1
CCN1CN(Cc2ccco2)CNC1=S,-6,0,-2,3,0
O=C(NC(=S)Nc1nc(-c2cccc([N+](=O)[O-])c2)cs1)c1ccccc1Cl,96*,0,-1,-2,6
